# Experimental data as given in ChEMBL document CHEMBL1154718, “Carbamate analogues of fumagillin as potent, targeted inhibitors of methionine aminopeptidase-2” (J Med Chem, 2009).
# Legend:
# [1] = Antiproliferative activity against BAEC; format: functional, cell-based; conditions: Bos taurus
# HUVEC = experiment: Antiproliferative activity against HUVEC after 72 hrs by MTT assay; format: cell-based; conditions: Homo sapiens
# Method in brief: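 HUVEC (passage 3-5) grown in endothelial growth medium at 37 C; 2000 cells/well seeded in triplicate. After attachment, fresh medium with compound for 72 h. MTT 0.25 mg/mL added for 2 h at 37 C, formazan dissolved in isopropanol, absorbance read at 570 nm. Value is concentration giving 50% growth inhibition.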
# [2] = target: Methionine aminopeptidase 2 (Homo sapiens) (UniProt P50579); experiment: Inhibition of MetAP2 assessed as remaining enzyme activity at 200 nM after 8 hrs relative to untreated control
# Method in brief: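 MetAP2 at 20 nM final was incubated with compound at 200 nM final in 1% glycerol, 20 mM HEPES, 100 mM KCl, 0.1 mM CoSO4. Triplicate samples were taken at 1, 2, 4 and 8 h, and residual activity was read with Met-AMC substrate. Result is percent activity remaining at 8 h.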
# Rattus norvegicus [3] = experiment: CNS toxicity in rat assessed as incidence of seizures at 60 mg/kg, iv qd for 14 days; conditions: in vivo, 336 h
# Rattus norvegicus [4] = experiment: CNS toxicity in rat assessed as incidence of seizures at 6 mg/kg, iv qd for 14 days; conditions: in vivo, 336 h
# Methionine aminopeptidase 2 (Homo sapiens), sequence (P50579 2-478 limits assumed): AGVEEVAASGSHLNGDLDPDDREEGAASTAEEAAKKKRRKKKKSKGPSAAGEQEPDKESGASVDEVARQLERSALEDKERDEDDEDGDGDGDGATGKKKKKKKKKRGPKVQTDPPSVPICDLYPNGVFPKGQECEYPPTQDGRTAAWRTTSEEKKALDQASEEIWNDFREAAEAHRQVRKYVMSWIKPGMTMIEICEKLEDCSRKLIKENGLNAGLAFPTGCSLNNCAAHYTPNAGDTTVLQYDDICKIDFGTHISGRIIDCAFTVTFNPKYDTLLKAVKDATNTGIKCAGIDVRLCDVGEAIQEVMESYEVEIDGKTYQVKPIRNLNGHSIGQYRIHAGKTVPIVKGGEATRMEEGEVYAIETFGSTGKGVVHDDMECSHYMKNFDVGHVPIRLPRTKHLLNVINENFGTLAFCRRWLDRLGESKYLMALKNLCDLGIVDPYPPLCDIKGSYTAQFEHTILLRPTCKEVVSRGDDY
SMILES,IC50 [1],IC50 (HUVEC),Activity [2],Activity (Rattus norvegicus [3]),Activity (Rattus norvegicus [4])
COC(=O)[C@@H](NC(=O)O[C@@H]1CC[C@]2(CO2)[C@H]([C@@]2(C)O[C@@H]2CC=C(C)C)[C@@H]1OC)C(C)C,0.017 nM,0.018 nM,,,
CO[C@H]1[C@@H]([C@@]2(C)O[C@@H]2CC=C(C)C)[C@]2(CC[C@H]1OC(=O)N[C@@H](C(=O)NCCC1CCCN1C)C(C)C)CO2 (stereo partly specified),,0.6 nM,4.5%,,
CO[C@H]1[C@@H]([C@@]2(C)O[C@@H]2CC=C(C)C)[C@]2(CC[C@H]1OC(=O)NC(=O)CCl)CO2,,0.25 nM,4%,,
CO[C@H]1[C@@H]([C@@]2(C)O[C@@H]2CC=C(C)C)[C@]2(CC[C@H]1OC(=O)N[C@@H](C(=O)NN1CCOCC1)C(C)C)CO2,,1.7 nM,5.2%,,
CO[C@H]1[C@@H]([C@@]2(C)O[C@@H]2CC=C(C)C)[C@]2(CC[C@H]1OC(=O)N[C@@H](C(N)=O)C(C)C)CO2,0.046 nM,0.095 nM,2.8%,Non-toxic,Non-toxic
CO[C@H]1[C@@H]([C@@]2(C)O[C@@H]2CC=C(C)C)[C@]2(CC[C@H]1OC(=O)N[C@@H](C(=O)NCCN1CCCC1)C(C)C)CO2,,0.6 nM,2.6%,,
"CO[C@H]1C([C@@]2(C)O[C@@H]2CC=C(C)C)[C@]2(CC[C@H]1OC(=O)NCCC[N+](C)(C)C)CO2 (single isomer, unassigned)",,> 100 nM,5.4%,,
"CO[C@H]1C([C@@]2(C)O[C@@H]2CC=C(C)C)[C@]2(CC[C@H]1OC(=O)NC(C)(C)C)CO2 (single isomer, unassigned)",,1.1 nM,,,
"CO[C@H]1C([C@@]2(C)O[C@@H]2CC=C(C)C)[C@]2(CC[C@H]1OC(=O)N[C@@H](C(=O)Nc1cccc(C(=O)O)c1)C(C)C)CO2 (single isomer, unassigned)",,15 nM,4.3%,,
"CO[C@H]1C([C@@]2(C)O[C@@H]2CC=C(C)C)[C@]2(CC[C@H]1OC(=O)NCc1ccc(C(=O)O)cc1)CO2 (single isomer, unassigned)",,0.7 nM,3.5%,,
"CO[C@H]1C([C@@]2(C)O[C@@H]2CC=C(C)C)[C@]2(CC[C@H]1OC(=O)NC(C)(C)C(N)=O)CO2 (single isomer, unassigned)",,1.7 nM,24%,,
"CO[C@H]1C([C@@]2(C)O[C@@H]2CC=C(C)C)[C@]2(CC[C@H]1OC(=O)NC1(C(N)=O)CCCC1)CO2 (single isomer, unassigned)",,0.7 nM,13%,,
"CO[C@H]1C([C@@]2(C)O[C@@H]2CC=C(C)C)[C@]2(CC[C@H]1OC(=O)NN1CCOCC1)CO2 (single isomer, unassigned)",,0.7 nM,5.7%,,
"CO[C@H]1C([C@@]2(C)O[C@@H]2CC=C(C)C)[C@]2(CC[C@H]1OC(=O)NCCC1CCC[N+]1(C)C)CO2 (single isomer, unassigned)",,> 100 nM,6.3%,,
"COC(=O)[C@H](NC(=O)O[C@@H]1CC[C@]2(CO2)C([C@@]2(C)O[C@@H]2CC=C(C)C)[C@@H]1OC)c1ccccc1 (single isomer, unassigned)",0.035 nM,0.036 nM,,,
"CO[C@H]1C([C@@]2(C)O[C@@H]2CC=C(C)C)[C@]2(CC[C@H]1OC(=O)NCCN1CCCC1)CO2 (single isomer, unassigned)",,0.1 nM,3.5%,,
"CO[C@H]1C([C@@]2(C)O[C@@H]2CC=C(C)C)[C@]2(CC[C@H]1OC(=O)NC(C)C)CO2 (single isomer, unassigned)",,0.06 nM,3%,,
"COC(=O)[C@H](NC(=O)O[C@@H]1CC[C@]2(CO2)C([C@@]2(C)O[C@@H]2CC=C(C)C)[C@@H]1OC)C(C)C (single isomer, unassigned)",0.048 nM,0.04 nM,,,
"CO[C@H]1C([C@@]2(C)O[C@@H]2CC=C(C)C)[C@]2(CC[C@H]1OC(=O)NCCC1CCCN1C)CO2 (single isomer, unassigned)",,0.2 nM,5.4%,,
"COC(=O)[C@@H](CC(C)C)NC(=O)O[C@@H]1CC[C@]2(CO2)C([C@@]2(C)O[C@@H]2CC=C(C)C)[C@@H]1OC (single isomer, unassigned)",0.118 nM,0.038 nM,,Toxic,Toxic
"CO[C@H]1C([C@@]2(C)O[C@@H]2CC=C(C)C)[C@]2(CC[C@H]1OC(=O)N1CCC(C(=O)O)CC1)CO2 (single isomer, unassigned)",,1.3 nM,8.3%,,
